Laboratory results as given in ChEMBL document CHEMBL4390639, “Design, Synthesis, and Biological Evaluation of Novel Allosteric Protein Disulfide Isomerase Inhibitors” (J Med Chem, 2019).
Active and inactive are the calls of the source. The rule behind the calls is not given here.

Experiments:
U-87 MG [1] = assay: Inhibition of colony formation in human U87MG cells assessed as combination index at 1 to 30 uM measured after 24 hrs in presence of arsenic trioxide by crystal violet staining based assay; assay type: functional, U-87MG ATCC
A 172 = assay: Induction of morphological changes in human A172 cells assessed as membrane blebbing at 11 uM measured after 48 hrs by Giemsa-staining based microscopic analysis; assay type: functional, cell-based
U-87 MG [2] = assay: Up regulation of AKR1C1 gene expression in human U87MG cells at 16 uM incubated for 4 hrs followed by bromouridine addition during last 30 mins of incubation by TRIzol-reagent based Bru-Seq analysis relative to control; assay type: functional, U-87MG ATCC
Method in brief: (§1)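 U87MG cells exposed to compound or DMSO vehicle for 4 h, with 2 mM bromouridine added for the final 30 min. Total RNA isolated with TRIzol; Bru-labelled nascent RNA captured on anti-BrdU antibody-conjugated magnetic beads and sequenced. Transcript abundance expressed as RPKM relative to DMSO. Experiment performed once.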

U-87 MG [3] = assay: Up regulation of BCO2 gene expression in human U87MG cells at 16 uM incubated for 4 hrs followed by bromouridine addition during last 30 mins of incubation by TRIzol-reagent based Bru-Seq analysis relative to control; assay type: functional, U-87MG ATCC; method in brief: as §1
U-87 MG [4] = assay: Down regulation of CTHRC1 gene expression in human U87MG cells at 16 uM incubated for 4 hrs followed by bromouridine addition during last 30 mins of incubation by TRIzol-reagent based Bru-Seq analysis relative to control; assay type: functional, U-87MG ATCC; method in brief: as §1
U-87 MG [5] = assay: Down regulation of GGT4P gene expression in human U87MG cells at 16 uM incubated for 4 hrs followed by bromouridine addition during last 30 mins of incubation by TRIzol-reagent based Bru-Seq analysis relative to control; assay type: functional, U-87MG ATCC
U-87 MG [6] = assay: Down regulation of AC022601.1 gene expression in human U87MG cells at 16 uM incubated for 4 hrs followed by bromouridine addition during last 30 mins of incubation by TRIzol-reagent based Bru-Seq analysis relative to control; assay type: functional, U-87MG ATCC
U-87 MG [7] = assay: Down regulation of PRLR gene expression in human U87MG cells at 16 uM incubated for 4 hrs followed by bromouridine addition during last 30 mins of incubation by TRIzol-reagent based Bru-Seq analysis relative to control; assay type: functional, U-87MG ATCC
Method in brief: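 Bru-seq in U87MG cells treated at 16 μM for 4 h; 2 mM bromouridine present during the last 30 min. TRIzol total RNA, then anti-BrdU bead capture of labelled RNA and sequencing. Readout is RPKM traces versus DMSO control. Performed once.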

U-87 MG [8] = assay: Down regulation of AC006206.2 gene expression in human U87MG cells at 16 uM incubated for 4 hrs followed by bromouridine addition during last 30 mins of incubation by TRIzol-reagent based Bru-Seq analysis relative to control; assay type: functional, U-87MG ATCC; method in brief: as §1
U-87 MG [9] = assay: Down regulation of RAET1E gene expression in human U87MG cells at 16 uM incubated for 4 hrs followed by bromouridine addition during last 30 mins of incubation by TRIzol-reagent based Bru-Seq analysis relative to control; assay type: functional, U-87MG ATCC; method in brief: as §1
U-87 MG [10] = assay: Up regulation of CYYR1-AS1 gene expression in human U87MG cells at 16 uM incubated for 4 hrs followed by bromouridine addition during last 30 mins of incubation by TRIzol-reagent based Bru-Seq analysis relative to control; assay type: functional, U-87MG ATCC; method in brief: as §1
U-87 MG [11] = assay: Up regulation of INHBA gene expression in human U87MG cells at 10 uM incubated for 4 hrs followed by bromouridine addition during last 30 mins of incubation by TRIzol-reagent based Bru-Seq analysis relative to control; assay type: functional, U-87MG ATCC; method in brief: as §1
U-87 MG [12] = assay: Up regulation of SESN2 gene expression in human U87MG cells at 10 uM incubated for 4 hrs followed by bromouridine addition during last 30 mins of incubation by TRIzol-reagent based Bru-Seq analysis relative to control; assay type: functional, U-87MG ATCC; method in brief: as §1
U-87 MG [13] = assay: Down regulation of MYBL1 gene expression in human U87MG cells at 10 uM incubated for 4 hrs followed by bromouridine addition during last 30 mins of incubation by TRIzol-reagent based Bru-Seq analysis relative to control; assay type: functional, U-87MG ATCC
Method in brief: (§2)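 Nascent transcription (Bru-seq) in U87MG cells: treatment at 10 μM for 4 h, with 2 mM bromouridine added for the final 30 min. Total RNA isolated with TRIzol; Bru-labelled RNA captured using anti-BrdU antibody on magnetic beads, then sequenced. Transcript traces reported as RPKM compared with DMSO-treated cells. Single experiment.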

U-87 MG [14] = assay: Up regulation of SLC7A5 gene expression in human U87MG cells at 10 uM incubated for 4 hrs followed by bromouridine addition during last 30 mins of incubation by TRIzol-reagent based Bru-Seq analysis relative to control; assay type: functional, U-87MG ATCC
Method in brief: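 U87MG cells treated 4 h with test compound (10 or 16 μM, as per line) or DMSO; 2 mM bromouridine added for final 30 min. Total RNA isolated with TRIzol, Bru-labelled nascent RNA captured with anti-BrdU antibody magnetic beads and sequenced; transcript abundance (RPKM) compared with DMSO control. Single experiment.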

U-87 MG [15] = assay: Up regulation of NMRAL2P gene expression in human U87MG cells at 10 uM incubated for 4 hrs followed by bromouridine addition during last 30 mins of incubation by TRIzol-reagent based Bru-Seq analysis relative to control; assay type: functional, U-87MG ATCC; method in brief: as §2
U-87 MG [16] = assay: Down regulation of LYPD6 gene expression in human U87MG cells at 10 uM incubated for 4 hrs followed by bromouridine addition during last 30 mins of incubation by TRIzol-reagent based Bru-Seq analysis relative to control; assay type: functional, U-87MG ATCC
U-87 MG [17] = assay: Up regulation of HSPA1B gene expression in human U87MG cells at 10 uM incubated for 4 hrs followed by bromouridine addition during last 30 mins of incubation by TRIzol-reagent based Bru-Seq analysis relative to control; assay type: functional, U-87MG ATCC; method in brief: as §1
U-87 MG [18] = assay: Up regulation of ATP6 V0D2 gene expression in human U87MG cells at 10 uM incubated for 4 hrs followed by bromouridine addition during last 30 mins of incubation by TRIzol-reagent based Bru-Seq analysis relative to control; assay type: functional, U-87MG ATCC; method in brief: as §1
U-87 MG [19] = assay: Up regulation of ALOXE3 gene expression in human U87MG cells at 10 uM incubated for 4 hrs followed by bromouridine addition during last 30 mins of incubation by TRIzol-reagent based Bru-Seq analysis relative to control; assay type: functional, U-87MG ATCC; method in brief: as §1
U-87 MG [20] = assay: Down regulation of ANKRD36B gene expression in human U87MG cells at 10 uM incubated for 4 hrs followed by bromouridine addition during last 30 mins of incubation by TRIzol-reagent based Bru-Seq analysis relative to control; assay type: functional, U-87MG ATCC
U-87 MG [21] = assay: Down regulation of BBS10 gene expression in human U87MG cells at 10 uM incubated for 4 hrs followed by bromouridine addition during last 30 mins of incubation by TRIzol-reagent based Bru-Seq analysis relative to control; assay type: functional, U-87MG ATCC
U-87 MG [22] = assay: Up regulation of CTH gene expression in human U87MG cells at 10 uM incubated for 4 hrs followed by bromouridine addition during last 30 mins of incubation by TRIzol-reagent based Bru-Seq analysis relative to control; assay type: functional, U-87MG ATCC; method in brief: as §1
U-87 MG [23] = assay: Up regulation of BAG3 gene expression in human U87MG cells at 10 uM incubated for 4 hrs followed by bromouridine addition during last 30 mins of incubation by TRIzol-reagent based Bru-Seq analysis relative to control; assay type: functional, U-87MG ATCC; method in brief: as §1
U-87 MG [24] = assay: Down regulation of FPGT gene expression in human U87MG cells at 10 uM incubated for 4 hrs followed by bromouridine addition during last 30 mins of incubation by TRIzol-reagent based Bru-Seq analysis relative to control; assay type: functional, U-87MG ATCC

N#Cc1cccc(/C=C/C(=O)c2ccc(O)cc2)c1
CI (U-87 MG [1]): <1

CCCCCN(CCCCC)S(=O)(=O)c1ccc(C(=O)/C=C/c2cccc(O)c2)cc1
Activity (A 172): Active

COC(=O)c1cccc(/C=C/C(=O)c2cccc(O)c2)c1
fold change (FC) (U-87 MG [2]): 8.1
fold change (FC) (U-87 MG [3]): 1.9
fold change (FC) (U-87 MG [4]): 3.4
fold change (FC) (U-87 MG [5]): 3.3
fold change (FC) (U-87 MG [6]): 2.7
fold change (FC) (U-87 MG [7]): 2.6
fold change (FC) (U-87 MG [8]): 3.9
fold change (FC) (U-87 MG [9]): 3.4
fold change (FC) (U-87 MG [10]): 4.3

CCCCCN(CCCCC)S(=O)(=O)c1ccc(C(=O)/C=C/c2cccc(C#N)c2)cc1
fold change (FC) (U-87 MG [11]): 27
fold change (FC) (U-87 MG [12]): 26.9
fold change (FC) (U-87 MG [13]): 2.6
fold change (FC) (U-87 MG [14]): 16.8
log2FC (U-87 MG [15]): 2.72
fold change (FC) (U-87 MG [16]): 3.1
fold change (FC) (U-87 MG [17]): 107.2
fold change (FC) (U-87 MG [18]): 11.9
fold change (FC) (U-87 MG [19]): 17
fold change (FC) (U-87 MG [20]): 2.8
fold change (FC) (U-87 MG [21]): 2.3
fold change (FC) (U-87 MG [22]): 17.7
fold change (FC) (U-87 MG [23]): 17.1
fold change (FC) (U-87 MG [24]): 2.3
